Records with an inconclusive call do not appear.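 Rule for the calls, unless noted: active = viability increase at or above a cutoff of the median across tested compounds plus 3 SD (cut at about 8.5% in these data, passing the limit was not always enough); inconclusive = some gains above the cutoff, reason not given; inactive = the rest.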
Experiments:
[1] = OD615 S. cerevisiae growth inhibition, permissive medium, pilot counter-assay, permissive growth control for S. cerevisiae lifespan shortening project (AID 705;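 active = growth inhibition above 25% in both replicates, a cutoff set 3 SD above the mean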); conditions: OD615, 24 h, at 10 µM, stronger effect = higher value
In short: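 assay system = Saccharomyces cerevisiae strain carrying genetically modified DeaD replicative-lifespan system | medium = SC raffinose/galactose permissive medium | dosing = 10 µM single dose, 0.25% DMSO | schedule = 24 h compound exposure at 30 °C after 4 h pre-growth | measured by = OD at 615 nm | read-out basis = growth inhibition from lowered OD615 after 24 h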

[2] = Restrictive medium S. cerevisiae growth inhibition, OD615, pilot screen of yeast lifespan reduction project, restrictive growth control (AID 706;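 active = growth inhibition above a set limit, 3 SD over mean compound inhibition, in both replicates, cut at about 43% in these data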;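 note: modified DeaD lifespan yeast strain shifted to restrictive glucose medium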); conditions: OD615, 48 h, at 10 µM, stronger effect = higher value
In short: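 Buffer or medium: CSMM-D glucose medium. Material: genetically modified Saccharomyces cerevisiae, DeaD replicative lifespan assay strain. Times: 48 h compound exposure at 30 °C. Measured by: optical density at 615 nm.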

[3] = viability gain of MRP-1-high H69AR cells under doxorubicin, pilot screen, MRP-1 activator project, CellTiter-Glo, duplicate (AID 807); conditions: H69AR viability with doxorubicin, CellTiter-Glo luminescence; at 10 µM; stronger effect = higher value;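 note: compound pretreatment 18-22 h then 72 h combined with doxorubicin; 0% = doxorubicin alone and 100% = vehicle without doxorubicin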
[4] = growth suppression of beta-catenin knockout HCT116, pilot screen, human colon tumor cells (AID 823;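 active = cell viability at or below a set limit in both duplicate runs, the limit being the all-compound median minus 4 SD, cut at about 23% in these data, passing the limit was not always enough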;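 note: 0% = wells killed by 20 µM Hyamine and 100% = untreated DMSO cell wells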); conditions: CellTiter-Glo, 60 h, at 10 µM, stronger effect = lower value
[5] = growth suppression of PTEN-deleted HCT116, pilot screen, cell-based, HCT116 clonal line, CellTiter-Glo (AID 824;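 active = viability at or below 27.92% in each of two runs, the all-compound median minus 4 SD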;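 note: 0% = 20 µM Hyamine control and 100% = vehicle cell control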); conditions: 60 h, at 10 µM, stronger effect = lower value
[6] = inhibitors of the yeast RAM network, pilot screen, dse1pr::URA3 reporter, 5-FOA selection (AID 869;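 active = inhibition over a set limit, the all-compound mean plus 3 SD, in both replicate runs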;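 note: 0% = DMSO wells with no growth and 100% = 10 µM 1-NA-PP1 with full growth; RAM network block rescues cells from 5-FOA so hits raise OD615 growth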); conditions: S. cerevisiae dse1pr::URA3 5-FOA growth, OD615, 2 d; at 10 µM; stronger effect = higher value; strain carries analog-sensitive mutant Cbk1 kinase
[7] = RAM signaling pathway blockade in yeast – S. cerevisiae, Pdr1DBD-CYC8 efflux-inhibited sensitized strain, primary screen (AID 1298;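 active = RAM network inhibition above 8.4% in each of two replicates, 3 SD over the compound average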;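 note: 0% = DMSO untreated cells without growth and 100% = 10 µM 1-NA-PP1 full growth; higher means more yeast growth rescued from 5-FOA killing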); conditions: S. cerevisiae cbk1-as DSE1-URA3 strain, 5-FOA growth OD615, 2 d; at 50 µM; stronger effect = higher value

CCCc1cc(C(=O)NCc2cccs2)no1
inactive: growth inhibition [1] -11.4% | growth inhibition [2] 21.3% | viability increase [3] -3.29% | viability [4] 101% | viability [5] 94.1% | inhibition [6] 1.34% | RAM network inhibition [7] 0.74%

Cc1nnc(SCC(=O)Nc2ccc3c(c2)COC3=O)n1-c1ccccc1
inactive: growth inhibition [1] -9.99% | growth inhibition [2] 0.555% | viability increase [3] -0.13% | viability [4] 98.8% | viability [5] 92.8% | inhibition [6] 3.27% | RAM network inhibition [7] 1.16%

O=C(CCn1c(=O)oc2ccccc21)N1CCN(c2ccc(F)cc2)CC1
inactive: growth inhibition [1] 2.05% | growth inhibition [2] -4.67% | viability increase [3] -0.8% | viability [4] 107% | viability [5] 102% | inhibition [6] 1.09% | RAM network inhibition [7] 3.71%

Cc1c2cn[nH]c(=O)c2c(C)n1Cc1ccc(F)cc1
inactive: growth inhibition [1] -17.7% | growth inhibition [2] -15% | viability increase [3] -3.21% | viability [4] 90.7% | viability [5] 98.5% | inhibition [6] 1.83% | RAM network inhibition [7] 5.11%

Cc1ccc(Cl)cc1N1CCN(C(=O)CCC(=O)O)CC1
inactive: growth inhibition [1] -10.9% | growth inhibition [2] -29.2% | viability increase [3] -1.08% | viability [4] 95.6% | viability [5] 91.3% | inhibition [6] 1.51% | RAM network inhibition [7] 2.18%

COc1ccccc1C(=O)Nc1nnc(-c2ccc3c(c2)CCCC3)o1
inactive: growth inhibition [1] -10.5% | growth inhibition [2] 7.12% | viability increase [3] -0.59% | viability [4] 90.2% | viability [5] 85.1% | inhibition [6] 0.08% | RAM network inhibition [7] -0.58%

O=C(Nc1ccccc1C(=O)N1CCN(Cc2ccccc2)CC1)c1ccccn1
inactive: growth inhibition [1] -4.94% | growth inhibition [2] -10.1% | viability increase [3] -2.39% | viability [4] 93.3% | viability [5] 96.2% | inhibition [6] -0.045% | RAM network inhibition [7] 6.33%

CCOC(=O)N1CCC(N2CC34C=CC(O3)C(C(=O)Nc3ccc(OCC)cc3)C4C2=O)CC1 (configuration not stated)
inactive: growth inhibition [1] 0.885% | growth inhibition [2] 0.91% | viability increase [3] 2.9% | viability [4] 108% | viability [5] 112% | inhibition [6] 0.595% | RAM network inhibition [7] 3.14%

CCCC(=O)Nc1nc(-c2ccc3c(c2)OCCO3)cs1
inactive: growth inhibition [1] -12% | growth inhibition [2] -6.14% | viability increase [3] 2.44% | viability [4] 77.9% | viability [5] 83.3% | inhibition [6] 1.37% | RAM network inhibition [7] 0.85%

CCn1c(SCc2nc(-c3ccccc3)no2)nc2ccccc21
inactive: growth inhibition [1] -12% | growth inhibition [2] 8.5% | viability increase [3] 1.73% | viability [4] 93.1% | viability [5] 92.3% | inhibition [6] 0.38% | RAM network inhibition [7] 1.2%

COc1cccc(-n2nnc3c(=O)n(C/C=C/c4ccccc4)cnc32)c1
inactive: growth inhibition [1] -5.38% | growth inhibition [2] -7.15% | viability increase [3] 0.57% | viability [4] 92.3% | viability [5] 86.9% | inhibition [6] 3.2% | RAM network inhibition [7] 2.07%

CCN(C(=O)COC(=O)C(Cc1ccccc1)N1C(=O)c2ccccc2C1=O)C1CCS(=O)(=O)C1 (configuration not stated)
inactive: growth inhibition [1] -4.4% | growth inhibition [2] -18.5% | viability increase [3] 0.46% | viability [4] 97.4% | viability [5] 99.5% | inhibition [6] 0.495% | RAM network inhibition [7] 2.8%

Cc1ccc2c(c1)NCC(C(=O)NCc1ccccc1)O2 (configuration not stated)
inactive: growth inhibition [1] -10.4% | growth inhibition [2] 2.51% | viability increase [3] 0.49% | viability [4] 103% | viability [5] 88.6% | inhibition [6] 1.46% | RAM network inhibition [7] 0.25%

C=CCn1c(SCC(=O)N2CCOCC2)nc(O)c(Cc2ccccc2)c1=O
inactive: growth inhibition [1] -12.9% | growth inhibition [2] -8.77% | viability increase [3] 1.77% | viability [4] 99.4% | viability [5] 98.5% | inhibition [6] 1.49% | RAM network inhibition [7] 1.73%

Cc1ccccc1NS(=O)(=O)c1cccc(-c2nnc(-c3ccccc3)o2)c1
inactive: growth inhibition [1] -8.74% | growth inhibition [2] -5.78% | viability increase [3] -0.75% | viability [4] 93.6% | viability [5] 85.7% | inhibition [6] 3.65% | RAM network inhibition [7] 4.08%

Cc1ccnc(SCC(=O)O)n1
inactive: growth inhibition [1] -0.18% | growth inhibition [2] -10.8% | viability increase [3] -1.15% | viability [4] 101% | viability [5] 101% | inhibition [6] 1.29% | RAM network inhibition [7] 1.08%

O=C(Cn1ncc2ccccc21)N1CCc2ccccc21
inactive: growth inhibition [1] -9.24% | growth inhibition [2] -14.6% | viability increase [3] -3% | viability [4] 72.2% | viability [5] 84.2% | inhibition [6] 1.26% | RAM network inhibition [7] 3.51%

COC(=O)C1=C(C)N(C)C(C)=C(C(=O)OC)C1c1ccccc1C
inactive: growth inhibition [1] -18.8% | growth inhibition [2] -21.1% | viability increase [3] -0.42% | viability [4] 94.6% | viability [5] 87.7% | inhibition [6] 0.365% | RAM network inhibition [7] 3.87%

Cc1ccc(S(=O)(=O)NCC(=O)N2CCC(C)CC2)cc1
inactive: growth inhibition [1] -17.5% | growth inhibition [2] -28.3% | viability increase [3] 0.72% | viability [4] 104% | viability [5] 107% | inhibition [6] 0.475% | RAM network inhibition [7] 4.08%

O=C(NCc1ccc(Cl)c(Cl)c1)c1cccnc1
inactive: growth inhibition [1] -7.96% | growth inhibition [2] 4.69% | viability increase [3] -1.74% | viability [4] 99% | viability [5] 90.9% | inhibition [6] 0.58% | RAM network inhibition [7] 3.32%

COCCNC(=O)CN1C(=O)COc2ccc(Cl)cc21
inactive: growth inhibition [1] -4.28% | growth inhibition [2] 6.35% | viability increase [3] -1.25% | viability [4] 111% | viability [5] 97.9% | inhibition [6] 1.12% | RAM network inhibition [7] 5.23%

Cc1ccc(-c2ccc(CCC(=O)O)n2C(C)C)cc1
inactive: growth inhibition [1] 3.3% | growth inhibition [2] -1.55% | viability increase [3] -1.75% | viability [4] 94.7% | viability [5] 101% | inhibition [6] 2.1% | RAM network inhibition [7] 4.37%

C=CCn1c(N(C)C)nc2c1c(=O)[nH]c(=O)n2C
inactive: growth inhibition [1] -8.42% | growth inhibition [2] -12.5% | viability increase [3] 1.25% | viability [4] 109% | viability [5] 100% | inhibition [6] 2.38% | RAM network inhibition [7] 4.26%

CCOC(=O)N1CCN(C(=O)CN(c2ccc(Oc3ccccc3)cc2)S(C)(=O)=O)CC1
inactive: growth inhibition [1] -5.22% | growth inhibition [2] -15.6% | viability increase [3] -2% | viability [4] 75.2% | viability [5] 66.2% | inhibition [6] 0.265% | RAM network inhibition [7] 2.44%

CC1CCCN(c2nc3c(c(=O)[nH]c(=O)n3C)n2CCSc2nc3ccccc3o2)C1 (configuration not stated)
inactive: growth inhibition [1] -1.52% | growth inhibition [2] -1.66% | viability increase [3] -3.56% | viability [4] 98% | viability [5] 98.5% | inhibition [6] 0.55% | RAM network inhibition [7] 7.08%

Cc1cc2cc(CNC(=O)c3ccc(Br)o3)ccc2[nH]1
inactive: growth inhibition [1] -6.49% | growth inhibition [2] -9.17% | viability increase [3] -1.33% | viability [4] 86.5% | viability [5] 85.1% | inhibition [6] 3.64% | RAM network inhibition [7] 8.22%

COc1ccccc1CNC(=O)c1ccc(CNc2c(N3CCCC3)c(=O)c2=O)cc1
inactive: growth inhibition [1] 3.65% | growth inhibition [2] -2.78% | viability increase [3] -2.46% | viability [4] 98.8% | viability [5] 94.8% | inhibition [6] 0.46% | RAM network inhibition [7] 2.8%

O=C(CC12CC3CC(CC(C3)C1)C2)NCO
inactive: growth inhibition [1] 4.32% | growth inhibition [2] 5.98% | viability increase [3] 0.63% | viability [4] 100% | viability [5] 104% | inhibition [6] 1.92% | RAM network inhibition [7] -1.39%

O=C(NCc1ccccc1Cl)c1cnc2n(c1=O)CCS2
inactive: growth inhibition [1] 3.67% | growth inhibition [2] 0.685% | viability increase [3] -0.78% | viability [4] 99.9% | viability [5] 96.9% | inhibition [6] 0.995% | RAM network inhibition [7] -0.68%

O=C(Nc1cccc(C(F)(F)F)c1)c1cnc2n(c1=O)CCS2
inactive: growth inhibition [1] -9.46% | growth inhibition [2] 5.56% | viability increase [3] 0.63% | viability [4] 108% | viability [5] 95.2% | inhibition [6] 2.6% | RAM network inhibition [7] 5.71%

CC12C(=O)N(c3cccc4cccnc34)C(=O)C1C1C=CC2C1 (configuration not stated)
inactive: growth inhibition [1] -7.71% | growth inhibition [2] 2.71% | viability increase [3] -1.54% | viability [4] 103% | viability [5] 102% | inhibition [6] 0.395% | RAM network inhibition [7] 1.05%

COC(=O)c1cc(Nc2cc(C)nc3ncnn23)cc(C(=O)OC)c1
inactive: growth inhibition [1] 7.62% | growth inhibition [2] 11% | viability increase [3] -3.2% | viability [4] 108% | viability [5] 97.1% | inhibition [6] 1.31% | RAM network inhibition [7] 1.36%

COCCNC(=O)C1CCN(S(=O)(=O)c2ccccc2)CC1
inactive: growth inhibition [1] -2.1% | growth inhibition [2] -7.54% | viability increase [3] -1.38% | viability [4] 101% | viability [5] 93.7% | inhibition [6] -0.045% | RAM network inhibition [7] 2.93%

Cc1cc(Nc2c(C)cccc2C)n2nc(C)nc2n1
inactive: growth inhibition [1] -4.35% | growth inhibition [2] 7.11% | viability increase [3] -0.85% | viability [4] 104% | viability [5] 111% | inhibition [6] 2.33% | RAM network inhibition [7] 0.16%

CCCSC1=C(C#N)C(c2ccc(O)c(OC)c2)CC(=O)N1 (configuration not stated)
inactive: growth inhibition [1] -14.9% | growth inhibition [2] -22.5% | viability increase [3] -2.92% | viability [4] 104% | viability [5] 101% | inhibition [6] 1.66% | RAM network inhibition [7] 1.36%

Cc1ccc(S(=O)(=O)c2nc(S(C)(=O)=O)sc2N(C)C)cc1
inactive: growth inhibition [1] 0.44% | growth inhibition [2] -4.42% | viability increase [3] -5.6% | viability [4] 86% | viability [5] 86.9% | inhibition [6] 0.565% | RAM network inhibition [7] 2.51%

— PubChem BioAssay
